Measured values collected from several papers.
Protocols differ between the studies behind these lines.
Target: Proto-oncogene tyrosine-protein kinase Src (SRC, Homo sapiens, UniProt P12931)

CO[C@@H]1[C@H](N(C)C(=O)c2ccccc2)C[C@H]2O[C@]1(C)n1c3ccccc3c3c4c(c5c6ccccc6n2c5c31)C(=O)NC4 — inhibition (enzyme activity; inhibitor; 1 µM): 31%
Cc1cc(O)c(-c2ccc([C@@H](C)CN(C)C)cc2)c2c1[nH]c(=O)c1sccc12 — inhibition (enzyme activity; inhibitor; 0.1 µM): -1.37%
C[C@H]1CC[C@H](n2c3cnccc3c3cnc(Nc4ccc5c(n4)CCN(C(=O)CO)C5)nc32)CC1 — remaining binding (cell-free assay; competition with immobilised ligand; 1 µM): 65%
COc1ccc2oc(-c3ccc4nc(N)oc4c3)c/c(=N\c3ccccc3NC(=O)CCN)c2c1 — remaining binding (binding; 1 µM): 72%
CCCCC(=O)Nc1ccc(-c2ccc3ncn(CCC)c(=O)c3c2)cn1 — remaining binding (binding; competition with immobilised ligand; 0.5 µM): 97%
Cc1cc2c(C(N)=O)c(N)n(-c3c(C)ccc(O)c3C)c2nc1C — inhibition (enzyme activity; inhibitor; TR-FRET; 3.333 µM): 100%
C#Cc1cc(-c2cc(Nc3nc(N[C@@H](C)c4ccc(F)cn4)ncc3Cl)n[nH]2)ccc1C=O — inhibition (enzyme activity; inhibitor; 0.2 µM): 37.7%
Cc1ccc(NC(=O)c2ccnc(C(F)(F)F)c2)cc1-c1cc(OCCO)nc(N2CCOCC2)c1 — remaining binding (binding; competition with immobilised ligand; 1 µM): 100%
N#Cc1ccc(NC(=O)Nc2ccccc2)cc1 — remaining binding (cell-free assay; competition with immobilised ligand; 25 µM): 100%
C=CC(=O)N1CCC([C@@H]2CCNc3c(C(N)=O)c(-c4ccc(Oc5ccccc5)cc4)nn32)CC1 — inhibition (enzyme activity; inhibitor; 1 µM): 42%
